According to the RNAGym collection of RNA variant scans (doi:10.1126/science.aae0568):
This sample holds only a part of the variants without activity.

B1: tRNA (parent)
chain: GUUCCGUUGGCGUAAUGGUAACGCGUCUCCCUCCUAAGGAGAAGACUGCGGGUUCGAGUCCCGUACGGAACG

Variants of: B1
Assay: yeast fitness relative to wild type (ratio to wild type); higher = fitter; tRNA-Arg(CCU), competitive growth, 37 C, YPD
Summary of the method: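 Amplicons of the tRNA-Arg(CCU) gene were sequenced, 100-nucleotide paired-end, from the start population and from each end population of a pooled yeast competition. The competition, in six parallel replicates, lasted 24 hours in YPD at 37°C. Fitness relative to wild type was calculated from changes in genotype frequencies. Genotypes had to have ≥ 100 starting reads, and estimates < 0.5 were set to 0.5.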
With U3C U19A C27U the yeast fitness was 0.696. With U3G A40G C46A the yeast fitness was 0.665. Work on U3C A57G yielded a yeast fitness of 0.714. U3C G12A A37C A45U G48C G50A showed a yeast fitness of at most 0.5. U3C C24U A40G C46A showed a yeast fitness of 0.702. Work on U3C G63C yielded a yeast fitness of 0.747. U3C G63A gave a yeast fitness of 0.909. Variant U3C C11U G17C C22A C24G U28C C33A has a yeast fitness of at most 0.5. For U3C C22G C27A C49U, the yeast fitness was at most 0.5. Variant U3C C27U C46G has a yeast fitness of 0.789. U3C G25C G48A gave a yeast fitness of 0.598. For U3C C5G U28G C31U G51A U54A U59A, the yeast fitness was at most 0.5. For U3C U8G U32A C33G, the yeast fitness was at most 0.5. In the case of U3G C4A G12A C29A C30G, the yeast fitness is reported as 0.556. For U3C C11A C33U C49A, the yeast fitness was at most 0.5. Variant U3C U16C C49G has a yeast fitness of at most 0.5. Work on U3C U13A C31U G41A yielded a yeast fitness of 0.524. Variant U3C C22U C66U has a yeast fitness of 0.552. In the case of U3C G18C C30U A36U C55A, the yeast fitness is reported as at most 0.5. In the case of U3C C46A G50A, the yeast fitness is reported as 0.731. In the case of U3C C27U, the yeast fitness is reported as 0.941. Work on U3C G6C U7G C24G C27A U28A G41A yielded a yeast fitness of 0.618. In the case of U3C U32A, the yeast fitness is reported as 0.817. With U3C U8A A15C C31G C49U A57U G67C the yeast fitness was at most 0.5. Variant U3C G6A G18C C30U C31U G48A C55G A65U has a yeast fitness of at most 0.5. U3C C11A U32G C61A C62A gave a yeast fitness of 0.587. U3C C34U G41C C49U G58A U64A showed a yeast fitness of at most 0.5. For U3C U19G C61U, the yeast fitness was at most 0.5. With U3C A21U A37G G44A G63A the yeast fitness was at most 0.5. With U3C G38A G48A the yeast fitness was 0.595. Work on U3C U16G U19A A43U A57U yielded a yeast fitness of at most 0.5. Variant U3C C46A G48A has a yeast fitness of 0.877. U3C C30A C31G C49A C60U G67A gave a yeast fitness of at most 0.5. For U3C C11U G56A, the yeast fitness was 0.742. In the case of U3G A42G C62G, the yeast fitness is reported as at most 0.5. Variant U3C A36U G39A G52A has a yeast fitness of at most 0.5. U3C C11U U13C C24A A43C G50C C60G gave a yeast fitness of at most 0.5. Work on U3G C5A G63A yielded a yeast fitness of at most 0.5. U3C C27U U35C showed a yeast fitness of 0.626. In the case of U3C C31U C46A, the yeast fitness is reported as 0.79. With U3C U53A the yeast fitness was 0.664. U3C G6C A14U G25A G38A U47A C60G showed a yeast fitness of 0.558. For U3C G17A C30G C61G, the yeast fitness was at most 0.5. With U3C G23C the yeast fitness was 0.695. Work on U3C C11U U16C C30G C31G A37U yielded a yeast fitness of at most 0.5. For U3C U59C, the yeast fitness was 0.961. For U3G A15G C24G G50A C55U, the yeast fitness was 0.613. U3C G6A U16C G17A gave a yeast fitness of at most 0.5. With U3C G56A A69C the yeast fitness was 0.802. In the case of U3C C27U G48A C55A G63A, the yeast fitness is reported as at most 0.5. Variant U3C C27U C46A G50A C62U has a yeast fitness of 0.595. In the case of U3C G58C G67C, the yeast fitness is reported as 0.701. U3G C4U U35A G58A G67A gave a yeast fitness of at most 0.5. U3C G18A showed a yeast fitness of 0.916. For U3C U7A C29A G58A C61G A70U, the yeast fitness was 0.531. U3C C22G C27G C31G C61G A69U showed a yeast fitness of 0.615. Variant U3C U8C C27G C33A has a yeast fitness of at most 0.5. In the case of U3C C5U U26A G63A, the yeast fitness is reported as at most 0.5. With U3C C31U C49G the yeast fitness was 0.755. Work on U3C A70U yielded a yeast fitness of 1.01. For U3C G9C C11U U19C C30G A43C, the yeast fitness was at most 0.5. U3C C33G A69C showed a yeast fitness of 0.621. U3C U32G A40C G41A gave a yeast fitness of at most 0.5. Work on U3C C5G C11G G48A A69G yielded a yeast fitness of at most 0.5. With U3C C5A the yeast fitness was 0.89. U3C A37C A57G G68C gave a yeast fitness of at most 0.5. U3C C24U C46U C62U showed a yeast fitness of at most 0.5. U3C A21U gave a yeast fitness of 0.642. U3C C11U C29U G67A A70U showed a yeast fitness of at most 0.5. For U3C C22G A70C, the yeast fitness was 0.679. In the case of U3C U54C G67C, the yeast fitness is reported as at most 0.5. In the case of U3C G18A U53A U54G, the yeast fitness is reported as 0.544. For U3C C31U C34U U35A U53A G58A G68A, the yeast fitness was at most 0.5. U3C U7G G38C showed a yeast fitness of at most 0.5. In the case of U3C G6A G23C C49G U53G A57G, the yeast fitness is reported as at most 0.5. In the case of U3G C4U C22A, the yeast fitness is reported as at most 0.5. U3C C55A C60A gave a yeast fitness of at most 0.5. Variant U3C C27U A42G G67A has a yeast fitness of at most 0.5. Work on U3C A45C C46G C49A A69U yielded a yeast fitness of at most 0.5. For U3C C30A U35C G39A A42C A43G C46U A65C, the yeast fitness was at most 0.5. Variant U3C C4U C60A C66G has a yeast fitness of at most 0.5. Variant U3C U16C G44A A45U C60A has a yeast fitness of at most 0.5. Variant U3C C34A G44A G52A C55U has a yeast fitness of 0.562. In the case of U3C U32C C33U A42U, the yeast fitness is reported as 0.563. For U3C C55G U64A, the yeast fitness was 0.563. Variant U3G A21C G51A has a yeast fitness of 0.605. With U3C U26C C30U A37G C61A the yeast fitness was at most 0.5. U3C C27A C62U gave a yeast fitness of 0.526. In the case of U3C A37C C49G, the yeast fitness is reported as at most 0.5. Work on U3C C5U C24U A42C A57U yielded a yeast fitness of at most 0.5. U3C G25A U59A gave a yeast fitness of 0.642. In the case of U3C U32G C61A C62A, the yeast fitness is reported as 0.53. For U3C U26C G44C U54A, the yeast fitness was at most 0.5. U3C C11U gave a yeast fitness of 1.06. Variant U3C C29U C30G G39C C60A has a yeast fitness of at most 0.5. Variant U3C G6C C46A has a yeast fitness of 0.645. Variant U3C C5G C11G C66U has a yeast fitness of at most 0.5. For U3C C11U G12C, the yeast fitness was at most 0.5. U3C G51C gave a yeast fitness of 0.521. Work on U3C C5U G68A yielded a yeast fitness of at most 0.5. Work on U3C C46A A70C yielded a yeast fitness of 1.12. U3G A37U U54C G58A C66U showed a yeast fitness of at most 0.5. With U3C G12A A14U U54A A57U the yeast fitness was at most 0.5. U3C C34G A57C showed a yeast fitness of 0.715. Variant U3C G10A G23A C62G G67A has a yeast fitness of at most 0.5. Work on U3C A21U G50C A65U yielded a yeast fitness of at most 0.5. U3C A65G showed a yeast fitness of 0.887. With U3C C5A G17A A42G U64A the yeast fitness was at most 0.5. Variant U3C C4G G12C has a yeast fitness of 0.687. For U3C G9A A21G A40G G56A U64C, the yeast fitness was at most 0.5. U3C U8G A20G C24G gave a yeast fitness of at most 0.5. U3G A65U gave a yeast fitness of 0.855. For U3C G6A G18C C30U C31U A65U, the yeast fitness was at most 0.5. Work on U3C A45C G48A yielded a yeast fitness of 0.937. U3C C30U G44A gave a yeast fitness of 0.566. Work on U3C C31G U32C G38C C46G G48C yielded a yeast fitness of at most 0.5. Work on U3G A14G A43U U54A A57C yielded a yeast fitness of at most 0.5. In the case of U3C G52A G68A, the yeast fitness is reported as at most 0.5. Work on U3C G10C C33U A40C yielded a yeast fitness of at most 0.5. For U3C C27G C49A, the yeast fitness was at most 0.5. Work on U3C C62A yielded a yeast fitness of 0.865. For U3C C31U A45U, the yeast fitness was 0.718. For U3G A43G A65U, the yeast fitness was 0.701. With U3G A15U A36G the yeast fitness was at most 0.5. With U3C G18A C31A G56C A69C the yeast fitness was at most 0.5. Work on U3C C49G G63C yielded a yeast fitness of 0.617. In the case of U3C C22U G23A, the yeast fitness is reported as at most 0.5. Work on U3G A70C yielded a yeast fitness of 0.897. U3C C4U C30U A57G showed a yeast fitness of at most 0.5. For U3G A45G A65G, the yeast fitness was 0.729. Variant U3C C11A C24U A42G has a yeast fitness of 0.638. U3C C27U C62U showed a yeast fitness of 0.617. Work on U3C G48C C66U yielded a yeast fitness of 0.761. With U3G C5G C11U C29U U32C the yeast fitness was at most 0.5. With U3C U8G U32A C33G C62U A65G the yeast fitness was at most 0.5. For U3C C49G, the yeast fitness was 0.943. U3C C22G G52C G67C showed a yeast fitness of at most 0.5. With U3G A14G C30U G48C G68C the yeast fitness was at most 0.5. U3C C11A A15C C24A C27A G41C gave a yeast fitness of at most 0.5. Work on U3G A45G A57G yielded a yeast fitness of 0.717. U3G A21G A57C gave a yeast fitness of at most 0.5. In the case of U3C C29U G58C, the yeast fitness is reported as 0.58. With U3C C27U C31U the yeast fitness was 0.787. Variant U3C U19G C27G C33G U53G has a yeast fitness of 0.578. Variant U3C U32C A65U G68A has a yeast fitness of at most 0.5. Work on U3C A37G A42C A65C A69C yielded a yeast fitness of at most 0.5. U3C G48C C55A gave a yeast fitness of 0.541. U3C C30U A37G C61A showed a yeast fitness of at most 0.5. In the case of U3C G6A C29G G58A, the yeast fitness is reported as at most 0.5. With U3C U7A the yeast fitness was 0.772. U3G A69C showed a yeast fitness of 0.867. In the case of U3C U19G A21C U32A A37U, the yeast fitness is reported as at most 0.5. In the case of U3C G25A A45G, the yeast fitness is reported as 0.59. With U3C G51A A69C the yeast fitness was 0.602. For U3C U19A C22U, the yeast fitness was 0.558. Variant U3G C5G G10A C30A C31G C49A C60U G67A has a yeast fitness of 0.572. Work on U3C C11G C24G U54G yielded a yeast fitness of at most 0.5. Variant U3C C27G C33A C66G G67C has a yeast fitness of at most 0.5. Work on U3C C4U A15G U26A U32A yielded a yeast fitness of 0.571. For U3C C11U A65G, the yeast fitness was 0.732. Variant U3C C24A A43G G52A G58A has a yeast fitness of at most 0.5. With U3G A15G A21U G48A the yeast fitness was at most 0.5. Variant U3C C24U C29G C49U has a yeast fitness of 0.618. Work on U3G A14U C30U C55A yielded a yeast fitness of at most 0.5. Variant U3C G12A C30U C46G has a yeast fitness of at most 0.5. In the case of U3C G10C C55G, the yeast fitness is reported as at most 0.5. U3C C30U A42G G58C gave a yeast fitness of at most 0.5.
